Series [1] in a line: melting temperature; fluorescence melt of hairpins on a sequencing array, two-state fit, raised by 9.35 °C to match UV melts. Conditions: sodium 0.088 M. The gist of the method:
(§1)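 To match UV melts, fitted temperatures were raised by 9.35 °C. These fits were bootstrapped two-state models that gave melting temperature and folding enthalpy, combined by inverse variance over four replicates. The input was normalised Cy3 fluorescence of library hairpins with annealed Cy3 and quencher oligos on a sequenced MiSeq flow cell, imaged in 50 mM Na-HEPES pH 8.0, 25 mM NaCl in 2.5 °C steps up to 60 °C.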

Series [2] in a line: folding enthalpy; higher = less favourable; fluorescence melt of hairpins on a sequencing array, two-state fit. The following applies: sodium 0.088 M. The method in brief:
as §1

Take GTCTGCGGAAACGCAGGC (.(((((....))))).): the Tm in series [1] is 63.9 °C. Also, in series [2], the folding enthalpy was -19.6 kcal/mol.

With GTCTGCGGAAACGCGGAC (((.(((....))).))), in series [1], the Tm was 63.7 °C. For the same sequence, the folding enthalpy in series [2] was -39.2 kcal/mol.

For GTCTGCGGAAACGTAGAC ((((.((....)).)))), the Tm in series [1] is 53.2 °C. Moreover, the folding enthalpy in series [2] is -37.8 kcal/mol.

Regarding GTCTGGGAAACCAGAC ((((((....)))))), in series [1], the Tm was determined as 58.3 °C. For the same sequence, in series [2], the folding enthalpy is -38.3 kcal/mol.

For the sequence GTCTGGGCGAAAGCCGAC (((..(((....)))))), the Tm in series [1] was 44.4 °C. In addition, in series [2], the folding enthalpy was -14.6 kcal/mol.

Take GTCTGGGGAAACCCAGGC (.(((((....))))).): the Tm in series [1] worked out at 55.5 °C. Also, the folding enthalpy in series [2] is -28.1 kcal/mol.

On to GTCTGGGGAAACTCAGAC (((((.(....).))))), for which the Tm in series [1] was 49.1 °C. For the same sequence, the folding enthalpy in series [2] is -43.7 kcal/mol.

As for GTCTGTCGAAAGACCGAC (((.(((....))).))), the Tm in series [1] worked out at 47.7 °C. The folding enthalpy in series [2] was -27.8 kcal/mol.

Turning to GTCTGTCGAAAGACGAC (((.(((....)))))), the Tm in series [1] was 51.5 °C. For the same sequence, the folding enthalpy in series [2] is -28.6 kcal/mol.

Turning to GTCTGTGGAAACACAAAC ((.((((....)))).)), in series [1], the Tm amounted to 28.1 °C. The folding enthalpy in series [2] was -12.3 kcal/mol.

Consider GTCTGTGGAAACACAGGC (.(((((....))))).), for which the Tm in series [1] came to 53.7 °C. Further, the folding enthalpy in series [2] was -32.4 kcal/mol.

In the case of GTCTGTGGAAACACGGAC (((.(((....))).))), the Tm in series [1] is 53 °C. Besides, in series [2], the folding enthalpy was -34.9 kcal/mol.

For the sequence GTCTGTGGAAACATAGGC (.((.((....)).)).), in series [1], the Tm was found to be 31.3 °C. The folding enthalpy in series [2] was -16.4 kcal/mol.

For GTCTTAGAAATAAGAC ((((((....)))))), the Tm in series [1] worked out at 43.4 °C. For the same sequence, the folding enthalpy in series [2] was -26.5 kcal/mol.

As for GTCTTAGGAAACCAAGAC (((((.(....).))))), in series [1], the Tm was determined as 34.4 °C. The folding enthalpy in series [2] was -30.9 kcal/mol.

Regarding GTCTTCACGAAAGTGGAC (((..(((....)))))), the Tm in series [1] worked out at 31.9 °C. Moreover, in series [2], the folding enthalpy is -14.2 kcal/mol.

On to GTCTTCGAAAGAACGAC ((((((....))).))), for which the Tm in series [1] amounted to 37.6 °C. Also, in series [2], the folding enthalpy was -21.2 kcal/mol.

In the case of GTCTTCGAAAGAATGGAC ((((((....)))..))), the Tm in series [1] was 27.2 °C. For the same sequence, in series [2], the folding enthalpy is -14.9 kcal/mol.

For the sequence GTCTTGGGAAACCAAGAC (((((((....))))))), the Tm in series [1] was 62.1 °C. Moreover, in series [2], the folding enthalpy is -46.4 kcal/mol.

With GTCTTGGGAAACTAAGAC (((((.(....).))))), the Tm in series [1] was 42.8 °C. Also, the folding enthalpy in series [2] is -34.9 kcal/mol.

For the sequence GTGAAACGAAAGTTCAC (((.(((....)))))), in series [1], the Tm was determined as 47.6 °C. In addition, in series [2], the folding enthalpy was -18.3 kcal/mol.

For the sequence GTGAAACGAAAGTTCCAC (((.(((....))).))), in series [1], the Tm was found to be 43.9 °C. Further, the folding enthalpy in series [2] is -22.8 kcal/mol.

On to GTGAAAGGAAACCTTCAC (((((.(....).))))), for which the Tm in series [1] is 36.5 °C. The folding enthalpy in series [2] is -27 kcal/mol.

GTGAAAGGAAACTCTCAC ((((.((....)).)))): the Tm in series [1] came to 26.5 °C. Besides, the folding enthalpy in series [2] is -12.6 kcal/mol.

On to GTGAACCCGAAAGGGCAC (((..(((....)))))), for which the Tm in series [1] was 38.9 °C. In series [2], the folding enthalpy was -15.8 kcal/mol.

Consider GTGAACCGAAAGGTACAC (((.(((....))).))), for which the Tm in series [1] came to 54.3 °C. The folding enthalpy in series [2] was -35.7 kcal/mol.

For GTGAACGAAAGTTCACAC ((((((....)))..))), the Tm in series [1] is 66.6 °C. In series [2], the folding enthalpy was -10.8 kcal/mol.

As for GTGAACGAAAGTTCCCAC ((((((....)))..))), the Tm in series [1] came out at 29.7 °C. Moreover, in series [2], the folding enthalpy is -10.9 kcal/mol.

For the sequence GTGAACGAAAGTTTTCAC ((((((....)))..))), the Tm in series [1] was found to be 31.1 °C. Further, the folding enthalpy in series [2] was -15.6 kcal/mol.

As for GTGAACGGAAACATTCAC (((((.(....).))))), the Tm in series [1] was 35.4 °C. Further, the folding enthalpy in series [2] is -31.7 kcal/mol.

As for GTGAACGGAAACGCTCAC ((((.((....)).)))), in series [1], the Tm is 47.6 °C. In addition, the folding enthalpy in series [2] was -31.5 kcal/mol.

Turning to GTGAAGCGAAAGCTCCAC (((.(((....))).))), the Tm in series [1] is 50 °C. Besides, the folding enthalpy in series [2] was -24 kcal/mol.

Regarding GTGAAGGGAAACCTCCAC (((.(((....))).))), in series [1], the Tm turned out to be 38.5 °C. For the same sequence, the folding enthalpy in series [2] is -19.9 kcal/mol.

As to GTGAAGTCGAAAGACCAC (((..(((....)))))), in series [1], the Tm turned out to be 38.3 °C. The folding enthalpy in series [2] was -23.9 kcal/mol.

Turning to GTGAATCGAAAGATGCAC (((.(((....))).))), the Tm in series [1] worked out at 50.3 °C. In series [2], the folding enthalpy was -31.4 kcal/mol.

Regarding GTGACAGCGAAAGCTCAC (((..(((....)))))), the Tm in series [1] was determined as 41.4 °C. Besides, the folding enthalpy in series [2] was -21.6 kcal/mol.

With GTGACCCCGAAAGGGCAC (((..(((....)))))), in series [1], the Tm was 50.8 °C. The folding enthalpy in series [2] is -24.9 kcal/mol.

The values are drawn from the array DNA melting data of Ke et al. (doi:10.1101/2024.01.08.574731).
